Broadly, the IC50 is the point on the concentration scale where inhibition reaches its midpoint.

The target of data set [1] is T1, Solute carrier family 22 member 1 (Homo sapiens, UniProt O15245).
T1 sequence (O15245 whole entry): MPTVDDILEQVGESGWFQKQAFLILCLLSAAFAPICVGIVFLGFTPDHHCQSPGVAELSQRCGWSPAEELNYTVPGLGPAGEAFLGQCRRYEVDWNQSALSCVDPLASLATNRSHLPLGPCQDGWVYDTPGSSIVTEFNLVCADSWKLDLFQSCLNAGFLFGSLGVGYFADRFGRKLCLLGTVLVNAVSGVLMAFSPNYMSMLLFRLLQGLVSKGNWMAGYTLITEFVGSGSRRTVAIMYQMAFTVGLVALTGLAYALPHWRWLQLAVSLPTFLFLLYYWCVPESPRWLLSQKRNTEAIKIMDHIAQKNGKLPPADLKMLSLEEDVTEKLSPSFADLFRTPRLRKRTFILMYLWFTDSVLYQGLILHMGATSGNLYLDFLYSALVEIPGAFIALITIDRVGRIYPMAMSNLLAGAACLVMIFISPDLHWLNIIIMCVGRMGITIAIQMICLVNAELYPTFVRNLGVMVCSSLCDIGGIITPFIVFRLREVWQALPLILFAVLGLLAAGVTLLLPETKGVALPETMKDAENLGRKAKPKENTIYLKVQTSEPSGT
Description: Inhibition of human OCT1 expressed in HEK293 cells assessed as decrease in uptake of substrate [3H]MPP+ after 1 min by liquid scintillation counting method. The class given is cell-based. The method in brief: (§1)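 Stably transfected HEK293 cells expressing hOCT1, hOCT2 or hOCT3; 1 min uptake of [3H]MPP+ (1 μM) measured across inhibitor concentrations 10^-8 to 10^-2.5 M. Signal corrected for nonspecific background in empty-vector control cells; data as mean ± SD; IC50 obtained by nonlinear regression.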

For data set [2], the species on record is Homo sapiens. Put plainly: Selectivity ratio of IC50 for human OCT1 expressed in HEK293 cells to IC50 for human OCT3 expressed in HEK293 cells. In kind it is cell-based.
Data set [3] addresses T2, Solute carrier family 22 member 2 (Homo sapiens, UniProt O15244).
T2 sequence (O15244 whole entry): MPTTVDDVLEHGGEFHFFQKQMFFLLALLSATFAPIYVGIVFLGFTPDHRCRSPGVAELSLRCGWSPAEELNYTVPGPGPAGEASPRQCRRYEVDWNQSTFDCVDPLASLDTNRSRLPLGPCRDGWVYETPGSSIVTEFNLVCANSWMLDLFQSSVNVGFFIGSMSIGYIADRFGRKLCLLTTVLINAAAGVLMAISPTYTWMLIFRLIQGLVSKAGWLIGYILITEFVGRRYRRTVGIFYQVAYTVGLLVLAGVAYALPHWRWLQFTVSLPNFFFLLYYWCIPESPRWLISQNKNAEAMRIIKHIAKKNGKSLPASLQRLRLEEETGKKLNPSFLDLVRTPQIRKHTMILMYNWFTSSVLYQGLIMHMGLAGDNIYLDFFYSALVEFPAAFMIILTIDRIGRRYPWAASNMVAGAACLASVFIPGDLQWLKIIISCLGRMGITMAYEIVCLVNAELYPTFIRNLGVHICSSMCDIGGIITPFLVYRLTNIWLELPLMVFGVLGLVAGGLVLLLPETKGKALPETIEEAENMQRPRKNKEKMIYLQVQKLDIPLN
Put plainly: Inhibition of human OCT2 expressed in HEK293 cells assessed as decrease in uptake of substrate [3H]MPP+ after 1 min by liquid scintillation counting method. The class given is cell-based. The method in brief: as §1

For data set [4], the species on record is Homo sapiens. Description: Selectivity ratio of IC50 for human OCT2 expressed in HEK293 cells to IC50 for human OCT3 expressed in HEK293 cells. The class given is cell-based.
The target of data set [5] is T3, Solute carrier family 22 member 3 (Homo sapiens, UniProt O75751).
T3 sequence (O75751 whole entry): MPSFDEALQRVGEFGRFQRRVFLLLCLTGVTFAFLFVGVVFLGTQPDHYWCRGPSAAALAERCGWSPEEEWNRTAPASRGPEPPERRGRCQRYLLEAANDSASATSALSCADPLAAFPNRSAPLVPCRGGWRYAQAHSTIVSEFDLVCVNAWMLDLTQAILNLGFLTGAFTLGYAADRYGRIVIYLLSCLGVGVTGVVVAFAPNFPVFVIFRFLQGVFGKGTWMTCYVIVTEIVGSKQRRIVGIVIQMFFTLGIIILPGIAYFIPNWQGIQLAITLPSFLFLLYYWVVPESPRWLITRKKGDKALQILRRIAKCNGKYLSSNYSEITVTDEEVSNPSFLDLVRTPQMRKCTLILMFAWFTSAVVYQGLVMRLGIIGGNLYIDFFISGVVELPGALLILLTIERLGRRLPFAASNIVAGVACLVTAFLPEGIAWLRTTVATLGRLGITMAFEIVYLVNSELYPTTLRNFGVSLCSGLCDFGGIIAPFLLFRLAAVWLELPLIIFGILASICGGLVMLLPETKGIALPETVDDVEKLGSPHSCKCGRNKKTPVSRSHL
Description: Inhibition of human OCT3 expressed in HEK293 cells assessed as decrease in uptake of substrate [3H]MPP+ after 1 min by liquid scintillation counting method. The class given is cell-based. The method in brief: as §1

Data set [6] has as its target T3, Solute carrier family 22 member 3. Description: Inhibition of OCT3 (unknown origin).
Data set [7] shares this target. Put plainly: Competitive inhibition of human OCT3 expressed in HEK293 cells in presence of varying concentration of MPP+ by Lineweaver-Burk plot analysis. The class given is cell-based. The method in brief: (§2)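 HEK293 cells stably expressing hOCT3; 1 min cellular accumulation of MPP+ (1-150 μM) with or without inhibitor at two concentrations. Uptake corrected for background in non-transporter-expressing control cells. Saturation curves fitted by nonlinear regression to a mixed-model inhibition equation to define mode of inhibition; Lineweaver-Burk transforms used for display.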

For data set [8] the target is unchanged. Description: Competitive inhibition of human OCT3 expressed in HEK293 cells up to 25 uM in presence of varying concentration of MPP+ by Lineweaver-Burk plot analysis. The class given is cell-based. The method in brief: as §2
Data set [9] has the same target. Put plainly: Competitive inhibition of human OCT3 expressed in HEK293 cells up to 10 uM in presence of varying concentration of MPP+ by Lineweaver-Burk plot analysis. The class given is cell-based. The method in brief: as §2

Turning to `NC(N)=Nc1ccc(I)cc1`, the figures for the IC50 in data set [1], in [3] and in [5] were 2.4 µM, 4.4 µM and 1.5 µM, respectively. Further, the Ratio IC50 in the data set filed under Homo sapiens [2] and in the data set listed under Homo sapiens [4] was < 5 in each case.
In the case of `N=C(N)Nc1ccc(Cc2ccccc2)cc1`, the IC50 in [1] was determined as 762 µM; in data set [3], 96.2 µM; in data set [5], 452 µM. Further, the Ratio IC50 in the data set filed under Homo sapiens [2] and in the data set filed under Homo sapiens [4] was < 5 in each case.
Turning to `Cc1ccc(NC(=N)N)cc1`, the results for the IC50 in data set [1], in [3] and in [5] were 10 µM, 9.3 µM and 4.6 µM, respectively. Moreover, the Ratio IC50 in the data set filed under Homo sapiens [2] and in the data set filed under Homo sapiens [4] was < 5 throughout.
`N=C(N)N` [GUANIDINE] had an IC50 in [6] of 2200 to 6200 µM.
As for `N=C(N)Nc1ccccc1` [PHENYLGUANIDINE], the results for the 50% inhibitory concentration (IC50) in [1], in data set [3] and in data set [5] were 41.1 µM, 89 µM and 99.8 µM, respectively. The Ratio IC50 in the data set listed under Homo sapiens [2] and in the data set filed under Homo sapiens [4] was < 5 each time.
`N=C(N)Nc1ccc(F)cc1`: the IC50 came out at 22.6 µM in data set [1], 48.3 µM in data set [3] and 27.8 µM in data set [5]. Further, the Ratio IC50 in the data set filed under Homo sapiens [2] and in the data set listed under Homo sapiens [4] was < 5 throughout.
`NC(N)=Nc1cccc(Cl)c1`: the IC50 in data set [1] was 13.7 µM; in data set [3], 60.5 µM; in [5] it was 7.6 µM.
In the case of `C=C[C@H]1C[N@@]2CC[C@H]1C[C@H]2[C@H](O)c1ccnc2ccc(OC)cc12` [QUININE], the “inhibition (INH)” value in [7] was “Active”.
Turning to `N=C(N)Nc1cccc(Cl)c1`, the Ratio IC50 in the data set listed under Homo sapiens [2] was < 5; in the data set filed under Homo sapiens [4] it was 8.
With `N=C(N)Nc1ccc(Br)cc1`, the IC50 in [1] was 6.3 µM; in [3], 11.3 µM; in [5] it was 4.8 µM. Also, the Ratio IC50 in the data set filed under Homo sapiens [2] and in the data set filed under Homo sapiens [4] was < 5 in each case.
Regarding `N=C(N)Nc1ccc(Cl)cc1`, the “inhibition (INH)” value in [8] is reported as “Active”. Moreover, the IC50 worked out at 10 µM in data set [1], 18.9 µM in [3] and 2.8 µM in data set [5]. In addition, the Ratio IC50 was < 5 in the data set filed under Homo sapiens [2] and 6 in the data set filed under Homo sapiens [4].
For `CC(C)(C)c1ccc(N=C(N)N)cc1`, the “inhibition (INH)” value in data set [9] is on record as “Active”. The concentration for half-maximal inhibition (IC50) in data set [1] is 0.9 µM; in data set [3] it was 8.3 µM; in data set [5], 2.2 µM. Further, the Ratio IC50 in the data set filed under Homo sapiens [2] and in the data set filed under Homo sapiens [4] was < 5 throughout.

For the origin of these results see ChEMBL document CHEMBL4043181, “A new chemotype inhibitor for the human organic cation transporter 3 (hOCT3)” (Bioorg Med Chem Lett, 2017).
